According to ChEMBL document CHEMBL3244070, “Spiro[isobenzofuran-1(3H),4'-piperidines]. 3. Diuretic and antihypertensive properties of compounds containing a sulfur attached to nitrogen” (1978):
Active and inactive are the calls of the source. The calls are words filed in the database; no cut-off is given here.

Legend:
[1] = test system: Rattus norvegicus; experiment: Diuretic activity in acute sodium loaded Wistar rat assessed as urine volume at 50 mg/kg, po measured for 0 to 5 hrs post drug dosing relative to urea; assay type: functional
Summary of the method: (§1)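 Female Wistar rats (150–200 g), fasted 16 h. Drug in 1% saline given orally at 15 mL/kg; animals kept in individual metabolic cages with water ad libitum. Urine collected 0–5 h. Each test had vehicle and urea (1000 mg/kg) groups. Na⁺ and K⁺ measured by flame photometry, Cl⁻ by chloride analyzer. Group means for volume and each ion expressed as a ratio to the urea group.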

[2] = test system: Mus musculus; experiment: Antidepressant activity in CD-1 mouse at 25 mg/kg, ip administered 30 mins prior to tetrabenazine challenge measured after 30 mins by tetrabenazine assay; assay type: functional, organism-based; design: dose 25 mg/kg
[3] = test system: Rattus norvegicus; experiment: Diuretic activity in acute sodium loaded Wistar rat assessed as sodium level in urine at 25 mg/kg, po measured for 0 to 5 hrs post drug dosing by flame photometer relative to urea; assay type: functional; summary of the method: as §1
[4] = test system: Rattus norvegicus; experiment: Diuretic activity in acute sodium loaded Wistar rat assessed as potassium level in urine at 25 mg/kg, po measured for 0 to 5 hrs post drug dosing by flame photometer relative to urea; assay type: functional; summary of the method: as §1
[5] = test system: Rattus norvegicus; experiment: Diuretic activity in acute sodium loaded Wistar rat assessed as urine volume at 25 mg/kg, po measured for 0 to 5 hrs post drug dosing relative to urea; assay type: functional; summary of the method: as §1
[6] = test system: Rattus norvegicus; experiment: Diuretic activity in acute sodium loaded Wistar rat assessed as sodium level in urine at 50 mg/kg, po measured for 0 to 5 hrs post drug dosing by flame photometer relative to urea; assay type: functional; summary of the method: as §1
[7] = test system: Rattus norvegicus; experiment: Diuretic activity in acute sodium loaded Wistar rat assessed as chloride level in urine at 25 mg/kg, po measured for 0 to 5 hrs post drug dosing by chloride analyzer relative to urea; assay type: functional; summary of the method: as §1
[8] = test system: Rattus norvegicus; experiment: Diuretic activity in acute sodium loaded Wistar rat assessed as potassium level in urine at 50 mg/kg, po measured for 0 to 5 hrs post drug dosing by flame photometer relative to urea; assay type: functional; summary of the method: as §1
[9] = test system: Rattus norvegicus; experiment: Antihypertensive activity in spontaneous hypertensive rat assessed as drop in systolic blood pressure at 100 mg/kg, po administered at 0 hrs on days 1, 2 and 3 measured at 2 hrs after drug dose on day 3 by indirect tail-cuff method; assay type: functional, Artery
Summary of the method: (§2)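 Spontaneously hypertensive rats, tail-cuff (indirect) systolic pressure. Pairs of rats held in a wire basket, conditioned 20 min in a 40 °C incubator. Each reading is the mean of 3–5 determinations. Rats had 2-week training for baseline; those below 175 mmHg were excluded. Oral dosing at 0 h on days 1–3 in groups of six, read before dosing and 2 h after the day-3 dose; paired t test.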

[10] = test system: Rattus norvegicus; experiment: Antihypertensive activity in spontaneous hypertensive rat assessed as drop in systolic blood pressure at 10 mg/kg, po administered at 0 hrs on days 1, 2 and 3 measured at 2 hrs after drug dose on day 3 by indirect tail-cuff method; assay type: functional, Artery; summary of the method: as §2
[11] = test system: Rattus norvegicus; experiment: Diuretic activity in acute sodium loaded Wistar rat assessed as chloride level in urine at 50 mg/kg, po measured for 0 to 5 hrs post drug dosing by chloride analyzer relative to urea; assay type: functional; summary of the method: as §1
[12] = test system: Rattus norvegicus; experiment: Antihypertensive activity in spontaneous hypertensive rat assessed as drop in systolic blood pressure at 50 mg/kg, po administered at 0 hrs on days 1, 2 and 3 measured at 2 hrs after drug dose on day 3 by indirect tail-cuff method; assay type: functional, Artery; summary of the method: as §2
[13] = test system: Rattus norvegicus; experiment: Antihypertensive activity in spontaneous hypertensive rat assessed as drop in systolic blood pressure at 25 mg/kg, po administered at 0 hrs on days 1, 2 and 3 measured at 2 hrs after drug dose on day 3 by indirect tail-cuff method; assay type: functional, Artery; summary of the method: as §2
[14] = test system: Rattus norvegicus; experiment: Diuretic activity in acute sodium loaded Wistar rat assessed as potassium level in urine at 5 mg/kg, po measured for 0 to 5 hrs post drug dosing by flame photometer relative to urea; assay type: functional; summary of the method: as §1
[15] = test system: Rattus norvegicus; experiment: Hypotensive activity in DOCA rat at 25 to 50 mg/kg, po; assay type: functional, organism-based
[16] = test system: Rattus norvegicus; experiment: Diuretic activity in acute sodium loaded Wistar rat assessed as potassium level in urine at 2 mg/kg, po measured for 0 to 5 hrs post drug dosing by flame photometer relative to urea; assay type: functional; summary of the method: as §1
[17] = test system: Rattus norvegicus; experiment: Diuretic activity in acute sodium loaded Wistar rat assessed as chloride level in urine at 2 mg/kg, po measured for 0 to 5 hrs post drug dosing by chloride analyzer relative to urea; assay type: functional; summary of the method: as §1
[18] = test system: Canis familiaris; experiment: Diuretic activity in dog at 1 to 50 mg/kg, po; assay type: functional, organism-based; conditions: Canis lupus familiaris, Urine
[19] = test system: Rattus norvegicus; experiment: Diuretic activity in acute sodium loaded Wistar rat assessed as chloride level in urine at 5 mg/kg, po measured for 0 to 5 hrs post drug dosing by chloride analyzer relative to urea; assay type: functional; summary of the method: as §1
[20] = test system: Canis familiaris; experiment: Antihypertensive activity in acute anesthetized dog at 10 mg/kg, iv; assay type: functional, organism-based; design: dose 10 mg/kg; conditions: Canis lupus familiaris
[21] = test system: Rhesus monkey; experiment: Diuretic activity in rhesus monkey at 10 to 20 mg/kg, po; assay type: functional, organism-based; conditions: Macaca mulatta, Urine
[22] = test system: Rattus norvegicus; experiment: Diuretic activity in acute sodium loaded Wistar rat assessed as urine volume at 2 mg/kg, po measured for 0 to 5 hrs post drug dosing relative to urea; assay type: functional; summary of the method: as §1
[23] = test system: Rattus norvegicus; experiment: Diuretic activity in acute sodium loaded Wistar rat assessed as urine volume at 5 mg/kg, po measured for 0 to 5 hrs post drug dosing relative to urea; assay type: functional; summary of the method: as §1
[24] = test system: Rattus norvegicus; experiment: Diuretic activity in acute sodium loaded Wistar rat assessed as potassium level in urine at 10 mg/kg, po measured for 0 to 5 hrs post drug dosing by flame photometer relative to urea; assay type: functional; summary of the method: as §1
[25] = test system: Rattus norvegicus; experiment: Diuretic activity in acute sodium loaded Wistar rat assessed as sodium level in urine at 2 mg/kg, po measured for 0 to 5 hrs post drug dosing by flame photometer relative to urea; assay type: functional; summary of the method: as §1
[26] = test system: Rattus norvegicus; experiment: Diuretic activity in acute sodium loaded Wistar rat assessed as urine volume at 10 mg/kg, po measured for 0 to 5 hrs post drug dosing relative to urea; assay type: functional; summary of the method: as §1
[27] = test system: Rattus norvegicus; experiment: Diuretic activity in acute sodium loaded Wistar rat assessed as sodium level in urine at 5 mg/kg, po measured for 0 to 5 hrs post drug dosing by flame photometer relative to urea; assay type: functional; summary of the method: as §1
[28] = test system: Rattus norvegicus; experiment: Diuretic activity in acute sodium loaded Wistar rat assessed as sodium level in urine at 10 mg/kg, po measured for 0 to 5 hrs post drug dosing by flame photometer relative to urea; assay type: functional; summary of the method: as §1
[29] = test system: Canis familiaris; experiment: Diuretic activity in dog at 20 mg/kg, iv; assay type: functional, organism-based; design: dose 20 mg/kg; conditions: Canis lupus familiaris, Urine
[30] = test system: Rattus norvegicus; experiment: Diuretic activity in acute sodium loaded Wistar rat assessed as chloride level in urine at 10 mg/kg, po measured for 0 to 5 hrs post drug dosing by chloride analyzer relative to urea; assay type: functional; summary of the method: as §1

SMILES | Ratio [1] | Activity [2] | Ratio [3] | Ratio [4] | Ratio [5] | Ratio [6] | Ratio [8] | Ratio [11] | Activity [12] [mmHg] | also measured
[O-][S+](c1ccccc1)N1CCC2(CC1)OC(c1ccccc1)c1ccccc12 (stereo not given) | 1.74 | inactive | 1.22 | 0.68 | 0.81 | 2.2 | 1 |  |  | Ratio [7]: 1.18; Activity [9]: 22 mmHg
N=C(N)NCCN1CCCCCCC1 [GUANETHIDINE] |  |  |  |  |  |  |  |  |  | Activity [10]: 34 mmHg
COc1ccc(SN2CCC3(CC2)OC(c2ccccc2)c2ccccc23)cc1 (stereo not given) | 1.47 | inactive | 0.97 | 0.84 | 1.4 | 1.78 | 0.8 | 1.47 | 14 | 
NS(=O)(=O)c1cc2c(cc1Cl)N=CNS2(=O)=O [CHLOROTHIAZIDE] | 1.6 |  |  |  |  | 2.2 | 1.1 |  |  | 
O=[N+]([O-])c1ccc(SN2CCC3(CC2)OC(c2ccccc2)c2ccccc23)cc1 (stereo not given) | 1.73 | inactive | 0.76 | 0.58 | 0.59 | 2.41 | 1.2 | 2.3 |  | Activity [13]: 9 mmHg; Ratio [7]: 0.75
O=S(=O)(c1ccccc1)N1CCC2(CC1)OC(c1ccccc1)c1ccccc12 (stereo not given) | 0.63 | inactive |  |  |  | 0.7 | 0.57 | 0.79 | 13 | 
c1ccc(SN2CCC3(CC2)OC(c2ccccc2)c2ccccc23)cc1 (stereo not given) | 1.71 | inactive | 2.5 | 1.2 | 2.2 | 1.83 | 0.97 | 1.85 | 66 | Ratio [14]: 0.86; Activity [15]: Active; Ratio [16]: 0.74; Ratio [17]: 1.19; Activity [18]: inactive; Ratio [19]: 1.43; Activity [20]: inactive; Activity [21]: inactive; Ratio [22]: 1; Ratio [23]: 1.2; Ratio [24]: 0.94; Ratio [25]: 1.2; Activity [13]: 44 mmHg; Ratio [26]: 1.49; Ratio [27]: 1.31; Ratio [28]: 1.69; Activity [29]: inactive; Ratio [30]: 1.62
